Data on 1 molecule can be found in ChEMBL document CHEMBL5712920, “The histone methyltransferase inhibitor A-366 enhances hemoglobin expression in erythroleukemia cells upon co-exposure with chemical inducers in culture” (J Biol Res (Thessalon), 2021).

The structures appear in SMILES notation. Active and inactive are the calls of the source. The calls are words filed in the database; no cut-off is given here.

Data set [1] in a line: Inhibition of G9a/GLP in HMBA-stiumulated mouse FLC clone 745 cells assessed as increase in erythroid differentiation at IC50 concentration measured after 72 hrs by benzidine-H2O2 based assay (reference value: 69.6%). The conditions noted are these: condition erythroleukemia.
For data set [2], the system named is FLC clone 745. Nature of the data set: Inhibition of G9a/GLP in HMBA-stiumulated mouse FLC clone 745 cells assessed as increase in HBB protein expression at 10^-6 M after 48 hrs by Western blot analsysis. The class given is cell-based. The conditions noted are these: dose 1.0 10^-6M. A digest of the protocol: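 MEL cells treated for 48 h with HMBA 5 × 10−3 M plus compound at 10−6 M. About 10^6 cells lysed in Tris/NaCl/2% SDS, sonicated, and protein quantified by BCA. 20 µg run on a 12% SDS-PAGE gel and transferred to PVDF. Membrane probed overnight at 4 °C with anti-hemoglobin β/γ/δ/ε, with β-tubulin as loading control, then HRP secondary for 1 h at room temperature.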
In general terms: Immunoblotting shows a protein as a band on a membrane.

In data set [3] the test system is FLC clone 745. Nature of the data set: Induction of cell cycle arrest in mouse FLC clone 745 cells assessed as accumulation cells at > 4N phase at 10^-6 M after 24 hrs by PI staining based flow cytometric analysis (reference value: 13.47%). The class given is functional. The conditions noted are these: dose 1 10^-6M, at 1 µM. A digest of the protocol:
(§1)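 MEL cells plated at 5 × 10^5 per well and synchronized by serum deprivation for 24 h. Cells then incubated with compound at 10−6 M, alone or with HMBA 5 × 10−3 M, for 24, 48 and 72 h. Fixed in 70% ethanol overnight at 4 °C, stained with propidium iodide, and DNA content measured by flow cytometry to assign subG1, G1, S, G2/M and >4N fractions.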

The subject of data set [4] is FLC clone 745. Nature of the data set: Induction of cell cycle arrest in HMBA-stimulated mouse FLC clone 745 cells assessed as accumulation cells at G1/G0 phase at 10^-6 M after 24 hrs by PI staining based flow cytometric analysis (reference value: 17.28%). The class given is functional. The conditions noted are these: dose 1 10^-6M, at 1 µM. A digest of the protocol:
as §1
In general terms: In flow cytometry, cells or beads pass a laser one at a time.

The test system of data set [5] is FLC clone 745. As to the kind of experiment: Induction of cell cycle arrest in mouse FLC clone 745 cells assessed as accumulation cells at G1/G0 phase at 10^-6 M after 72 hrs by PI staining based flow cytometric analysis (reference value: 26.4%). The class given is functional. The conditions noted are these: dose 1 10^-6M, at 1 µM. Summed up:
as §1

In data set [6] the test system is FLC clone 745. As to the kind of experiment: Induction of cell cycle arrest in HMBA-stimulated mouse FLC clone 745 cells assessed as accumulation cells at G2/M phase at 10^-6 M after 48 hrs by PI staining based flow cytometric analysis (reference value: 6.67%). The data set is classed as functional. The conditions noted are these: dose 1 10^-6M, at 1 µM. Summed up:
as §1

Data set [7] relates to FLC clone 745. Nature of the data set: Induction of cell cycle arrest in mouse FLC clone 745 cells assessed as accumulation cells at G2/M phase at 10^-6 M after 48 hrs by PI staining based flow cytometric analysis (reference value: 28.15%). The data set is classed as functional. The note with it: dose 1 10^-6M, at 1 µM. Summed up:
as §1

For data set [8], the system named is FLC clone 745. Nature of the data set: Induction of cell cycle arrest in mouse FLC clone 745 cells assessed as accumulation cells at G1/G0 phase at 10^-6 M after 48 hrs by PI staining based flow cytometric analysis (reference value: 25.43%). The data set is classed as functional. The note with it: dose 1 10^-6M, at 1 µM. Summed up: as §1
Data set [9] relates to FLC clone 745. Nature of the data set: Induction of cell cycle arrest in mouse FLC clone 745 cells assessed as accumulation cells at > 4N phase at 10^-6 M after 72 hrs by PI staining based flow cytometric analysis (reference value: 14.89%). The class given is functional. The conditions noted are these: dose 1 10^-6M, at 1 µM. A digest of the protocol:
as §1

In data set [10] the test system is FLC clone 745. As to the kind of experiment: Induction of cell cycle arrest in mouse FLC clone 745 cells assessed as accumulation cells at subG1 phase at 10^-6 M after 48 hrs by PI staining based flow cytometric analysis (reference value: 9.79%). The class given is functional. The note with it: dose 1 10^-6M, at 1 µM. Summed up:
as §1

The subject of data set [11] is K562. Nature of the data set: Induction of apoptosis in human K562 cells assessed as effect on caspase-8 mRNA expression level at 1 to 10 uM cells after 48 hrs by qPCR analysis. The class given is toxicity, cell-based. The note with it: k562, 48 h, dose 1-10 µM. Summed up:
(§2)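 K562 cells at 10^5 cells/ml grown without compound (control) or with 10−6 M or 10−5 M compound for 48 h. Total RNA isolated, then checked by gel electrophoresis and spectrophotometry. Transcripts quantified by qPCR.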
In general terms: Quantitative PCR measures a nucleic acid by following its amplification.

The subject of data set [12] is K562. Nature of the data set: Induction of apoptosis in human K562 cells assessed as effect on Bcl-2 mRNA expression level at 1 to 10 uM cells after 48 hrs by qPCR analysis. The note with it: k562, 48 h, dose 1-10 µM. The class given is toxicity, cell-based. A digest of the protocol: as §2
In data set [13] the test system is FLC clone 745. Nature of the data set: Induction of cell cycle arrest in mouse FLC clone 745 cells assessed as accumulation cells at G1/G0 phase at 10^-6 M after 24 hrs by PI staining based flow cytometric analysis (reference value: 19.61%). The conditions noted are these: dose 1 10^-6M, at 1 µM. The class given is functional. Summed up:
as §1

Data set [14] concerns FLC clone 745. Nature of the data set: Induction of cell cycle arrest in mouse FLC clone 745 cells assessed as accumulation cells at S phase at 10^-6 M after 24 hrs by PI staining based flow cytometric analysis (reference value: 28.46%). The note with it: dose 1 10^-6M, at 1 µM. The data set is classed as functional. Summed up: as §1
In data set [15] the test system is FLC clone 745. As to the kind of experiment: Induction of cell cycle arrest in HMBA-stimulated mouse FLC clone 745 cells assessed as accumulation cells at S phase at 10^-6 M after 24 hrs by PI staining based flow cytometric analysis (reference value: 21.59%). The data set is classed as functional. The note with it: dose 1 10^-6M, at 1 µM. Summed up:
as §1

Data set [16] concerns FLC clone 745. Nature of the data set: Induction of cell cycle arrest in HMBA-stimulated mouse FLC clone 745 cells assessed as accumulation cells at > 4N phase at 10^-6 M after 72 hrs by PI staining based flow cytometric analysis (reference value: 4.66%). The data set is classed as functional. The note with it: dose 1 10^-6M, at 1 µM. Summed up: as §1

As for `COc1cc2c(cc1OCCCN1CCCC1)N=C(N)C21CCC1`, the “inhibition (INH)” value in data set [1] turned out to be 76.6%. Besides, the inhibition entry in data set [2] is “Active”. Further, the Activity is 9.49% in data set [3]; 12.13% in [4]; 14.22% in data set [5]; 5.67% in [6]; 22.21% in data set [7]; 21% in [8]. Besides, the Activity in [9] is on record as 11.78%; in [10] it was 18.28%; in data set [11], “Non-Toxic”; in [12], “Non-Toxic”; in data set [13], 20.43%; in data set [14] it was 23.91%. Also, the figures for the Activity in data set [15] and in [16] were 1.26% and 2.89%, respectively.
